This is an account of results in ChEMBL document CHEMBL4007460, “17β-Hydroxywithanolides as Sensitizers of Renal Carcinoma Cells to Tumor Necrosis Factor-α Related Apoptosis Inducing Ligand (TRAIL) Mediated Apoptosis: Structure-Activity Relationships” (J Med Chem, 2017).

The source made the active and inactive calls. The rule behind the calls is not given here. Some results are limits rather than exact numbers.

In data set [1] the test system is ACHN. Put plainly: Sensitization of TRAIL-induced apoptosis in human ACHN cells assessed as reduction in cell viability preincubated for 2 hrs followed by addition of TRAIL measured after 18 hrs by MTS assay. Type of data set: functional, cell-based. The method in brief:
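ACHN cells were seeded at 5000/well and rested overnight at 37 °C, in RPMI with 5% FCS, glutamine, NEAA, pyruvate, HEPES and 2-mercaptoethanol. Compound pretreatment ran 2 h, then TRAIL was added to 50 ng/mL for 18 h at 37 °C. Viability was read by MTS (2 h, A490). IC50 values (cell number reduced 50%) came from dose-response curves; triplicates, at least 3 independent experiments, ± SD.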
(In general: Tetrazolium dyes change colour on reduction, which living cells bring about.)

Data set [2] in a line: Glutathione reactivity in DMSO assessed as formation of MIchael adduct with GSH at pH 7.4 after 24 hrs in presence of NAC by HPLC method. The method in brief:
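Withanolide (2.12 μM in DMSO, 0.5 mL) mixed with equal volume of 4.24 μM GSH or NAC solution at pH 7.4, 37 °C. Aliquots taken at 0, 0.5, 2, 4, 8, 24 h, stored −80 °C; unreacted withanolide quantified by C18 HPLC (H2O with 40 mM NH4OAc–MeOH gradient, UV 230 nm) using peak area.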

Data set [3] deals with ACHN. Put plainly: Cytotoxicity in human ACHN cells assessed as reduce cell number after 48 hrs by MTS assay. Type of data set: cell-based. The method in brief:
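ACHN cells exposed to compound for 48 h at 37 °C; viable cell number by MTS read-out. Triplicate determinations; IC50 (concentration reducing cell number by 50%) from 3 independent experiments, ± SD.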

Data set [4] has as its system ACHN. Put plainly: Reduction cFLIP level in human ACHN cells at 500 nM after 18 hrs by Western blot analysis. Type of data set: functional, cell-based. The method in brief:
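ACHN cells (RPMI, 5% FBS) plated 1.5×10^6/well, grown overnight at 37 °C, then exposed to compound at 500 nM for 18 h. Lysed in RIPA with protease/phosphatase inhibitors and zVAD-FMK; 20 μg protein per lane immunoblotted with anti-FLIP (7F10); GAPDH as loading control.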
(Immunoblotting shows a protein as a band on a membrane.)

A word on the IC50: it is the midpoint of a concentration-inhibition curve. Regarding `CC(=O)OC[C@]12CC[C@H]3[C@@H](CC=C4CC=CC(=O)[C@@]43C)[C@]1(O)[C@@H](O)C[C@@]2(O)[C@@](C)(O)[C@H]1CC(C)=C(C)C(=O)O1`, the IC50 in the data set on ACHN [1] is greater than 4000 nM. In the case of `CC(=O)OC[C@]12CC[C@H]3[C@@H](CC=C4CC=CC(=O)[C@@]43C)[C@]1(O)CC[C@@]2(O)[C@@](C)(O)[C@H]1CC(C)=C(C)C(=O)O1`, the IC50 in the data set on ACHN [1] was 564 nM. For the compound `CC(=O)OC[C@]12CC[C@H]3[C@@H](C[C@H]4O[C@]45CC=CC(=O)[C@]35C)[C@]1(O)CC[C@@]2(O)[C@@](C)(O)[C@H]1C[C@]2(C)O[C@]2(C)C(=O)O1`, the half-inhibitory concentration (IC50) in the data set on ACHN [1] was 1250 nM. As for `CC(=O)O[C@@H]1C=CC(=O)[C@]2(C)[C@H]3CC[C@]4(C)[C@](O)([C@@](C)(O)[C@H]5CC(C)=C(C)C(=O)O5)CC[C@@]4(O)[C@@H]3C[C@H]3O[C@]132`, the result in data set [2] was Active. The half-maximal inhibitory concentration (IC50) with ACHN [1] came out at 90 nM. Further, in the data set with ACHN [3], the Activity entry is listed as “Toxic”.

With `CC(=O)OC[C@]12CC[C@H]3[C@@H](CC=C4CC=CC(=O)[C@@]43C)[C@]1(O)[C@@H](OC(C)=O)C[C@@]2(O)[C@@](C)(O)[C@H]1CC(C)=C(C)C(=O)O1`, the IC50 with ACHN [1] is greater than 4000 nM. On the same count and under the same terms, as for `CC(=O)OC[C@]12CC[C@H]3[C@@H](C[C@H]4O[C@]45CC=CC(=O)[C@]35C)[C@]1(O)[C@@H](O)C[C@@]2(O)[C@@](C)(O)[C@H]1CC(C)=C(C)C(=O)O1`, the figure is greater than 4000 nM; as for `CC1=C(C)C(=O)O[C@@H]([C@](C)(O)[C@]2(O)CC[C@@]3(O)[C@@H]4CC=C5[C@H](O)C=CC(=O)[C@]5(C)[C@H]4CC[C@]23C)C1`, 284 nM. For `COC(=O)O[C@H]1C=CC(=O)[C@]2(C)[C@H]3CC[C@]4(C)[C@](O)([C@@](C)(O)[C@H]5CC(C)=C(C)C(=O)O5)CC[C@@]4(O)[C@@H]3C[C@H]3O[C@]132`, the result (in data set [2]; in the data set with ACHN [4]) was Active. For the same compound, the IC50 with ACHN [1] worked out at 111 nM. In addition, the Activity result in the data set on ACHN [3] is on record as “Toxic”. In the case of `CC(=O)OC[C@]12CC[C@H]3[C@@H](CC=C4CC=CC(=O)[C@@]43C)[C@]1(O)[C@@H](OC(C)=O)C[C@@]2(O)[C@@](C)(O)[C@H]1CC(CO)=C(C)C(=O)O1`, in the data set with ACHN [1], the IC50 is greater than 4000 nM. Same read-out and setting: as for `CC(=O)OC[C@]12CC[C@H]3[C@@H](C[C@@H]4O[C@@]45CC=CC(=O)[C@]35C)[C@]1(O)[C@@H](O)C[C@@]2(O)[C@@](C)(O)[C@H]1CC(C)=C(C)C(=O)O1`, the figure is 1650 nM. The same measure, in the same setting: for `CC(=O)OC[C@]12CC[C@H]3[C@@H](C[C@H]4O[C@]45C[C@@H](n4ccnc4)CC(=O)[C@]35C)[C@]1(O)CC[C@@]2(O)[C@@](C)(O)[C@H]1CC(C)=C(C)C(=O)O1` the value was 164 nM. On the same count and under the same terms, for `CC(=O)OC[C@]12CC[C@H]3[C@@H](C[C@H]4O[C@]45C[C@@H](N=[N+]=[N-])CC(=O)[C@]35C)[C@]1(O)CC[C@@]2(O)[C@@](C)(O)[C@H]1CC(C)=C(C)C(=O)O1` the value was 251 nM; for `CC(=O)OC[C@]12CC[C@H]3[C@@H](C[C@H]4O[C@]45CCCC(=O)[C@]35C)[C@]1(O)CC[C@@]2(O)[C@@](C)(O)[C@H]1CC(C)=C(C)C(=O)O1`, greater than 4000 nM; for `CC1=C(C)C(=O)O[C@@H]([C@](C)(O)[C@]2(O)CC[C@@]3(O)[C@@H]4C[C@H]5O[C@]56CCCC(=O)[C@]6(C)[C@H]4CC[C@]23CO)C1`, greater than 4000 nM. `CC(=O)OC[C@]12CC[C@H]3[C@@H](CC=C4C[C@@H](OS(=O)(=O)O)CC(=O)[C@@]43C)[C@]1(O)CC[C@@]2(O)[C@@](C)(O)[C@H]1CC(C)=C(C)C(=O)O1`: the IC50 in the data set with ACHN [1] is greater than 4000 nM. The same measure, in the same setting: as for `CC1=C(C)C(=O)O[C@@H]([C@](C)(O)[C@]2(O)CC[C@@]3(O)[C@@H]4C[C@H]5O[C@]56[C@@H](O)[C@@H](N=[N+]=[N-])CC(=O)[C@]6(C)[C@H]4CC[C@]23C)C1`, the figure is 1800 nM; as for `CC(=O)OC[C@]12CC[C@H]3[C@@H](C[C@@H]4O[C@@]45CC=CC(=O)[C@]35C)[C@]1(O)[C@@H](OC(C)=O)C[C@@]2(O)[C@@](C)(O)[C@H]1CC(C)=C(C)C(=O)O1`, greater than 4000 nM; as for `CC(=O)OC[C@]12CC[C@H]3[C@@H](C[C@H]4O[C@]45CC=CC(=O)[C@]35C)[C@]1(O)[C@@H](OC(C)=O)C[C@@]2(O)[C@@](C)(O)[C@H]1CC(C)=C(C)C(=O)O1`, greater than 4000 nM. In the case of `CC(=O)OC[C@]12CC[C@H]3[C@@H](C[C@@H]4O[C@@]45CC=CC(=O)[C@]35C)[C@]1(O)CC[C@@]2(O)[C@@](C)(O)[C@H]1CC(C)=C(C)C(=O)O1`, in data set [2], the outcome was inactive. Also, the IC50 in the data set on ACHN [1] was greater than 4000 nM. On to `CC(=O)OC[C@]12CC[C@H]3[C@@H](CC=C4CC=CC(=O)[C@@]43C)[C@]1(O)[C@@H](OC(C)=O)C[C@@]2(O)[C@@](C)(O)[C@H]1CC(C)=C(CO)C(=O)O1`, for which the 50% inhibitory concentration (IC50) in the data set on ACHN [1] was greater than 4000 nM. On to `CC1=C(C)C(=O)O[C@@H]([C@](C)(O)[C@]2(O)CC[C@@]3(O)[C@@H]4CC=C5C(=O)C=CC(=O)[C@]5(C)[C@H]4CC[C@]23C)C1`, for which the half-inhibitory concentration (IC50) in the data set on ACHN [1] turned out to be 168 nM.

Consider `CC(=O)OC[C@]12CC[C@H]3[C@@H](CC=C4CC=CC(=O)[C@@]43C)[C@]1(O)[C@@H](OC(C)=O)C[C@@]2(O)[C@@](C)(O)[C@H]1CC(C)=C(CO[C@@H]2O[C@H](CO)[C@@H](O)[C@H](O)[C@H]2O)C(=O)O1`, for which, in the data set on ACHN [1], the IC50 is greater than 4000 nM.

`CC1=C(C)C(=O)O[C@@H]([C@](C)(O)[C@]2(O)CC[C@@]3(O)[C@@H]4C[C@H]5O[C@]56[C@@H](O)C=CC(=O)[C@]6(C)[C@H]4CC[C@]23C)C1`: the outcome in data set [2] was Active. For the same compound, in the data set with ACHN [1], the IC50 was 563 nM. In addition, in the data set with ACHN [3], the Activity entry was “Toxic”. Take `CC(=O)OC[C@]12CC[C@H]3[C@@H](CC=C4C[C@@H](OS(=O)(=O)O)CC(=O)[C@@]43C)[C@]1(O)[C@@H](OC(C)=O)C[C@@]2(O)[C@@](C)(O)[C@H]1CC(C)=C(C)C(=O)O1`: the 50% inhibitory concentration (IC50) in the data set with ACHN [1] was greater than 4000 nM. On the same count and under the same terms, as for `CC1=C(C)C(=O)O[C@@H]([C@](C)(O)[C@]2(O)CC[C@@]3(O)[C@@H]4C[C@H]5O[C@]56[C@@H](OC(=O)n5ccnc5)C=CC(=O)[C@]6(C)[C@H]4CC[C@]23C)C1`, the figure is 233 nM; as for `CC1=C(C)C(=O)O[C@@H]([C@](C)(O)[C@]2(O)CC[C@@]3(O)[C@@H]4C[C@H]5O[C@]56C(=O)C=CC(=O)[C@]6(C)[C@H]4CC[C@]23C)C1`, greater than 4000 nM. As to `CC1=C(C)C(=O)O[C@@H]([C@](C)(O)[C@]2(O)CC[C@@]3(O)[C@@H]4C[C@H]5O[C@]56CC=CC(=O)[C@]6(C)[C@H]4CC[C@]23CO)C1`, the IC50 in the data set on ACHN [1] was 1950 nM.

Regarding `CC(=O)O[C@H]1C=CC(=O)[C@]2(C)[C@H]3CC[C@]4(C)[C@](O)([C@@](C)(O)[C@H]5CC(C)=C(C)C(=O)O5)CC[C@@]4(O)[C@@H]3C[C@H]3O[C@]132`, the outcome (in data set [2]; in the data set on ACHN [4]) was Active. The IC50 in the data set with ACHN [1] amounted to 76 nM. Besides, the Activity entry with ACHN [3] is “Toxic”.

As for `CO[C@H]1CC(=O)[C@]2(C)[C@H]3CC[C@]4(COC(C)=O)[C@](O)([C@@](C)(O)[C@H]5CC(C)=C(C)C(=O)O5)CC[C@@]4(O)[C@@H]3C[C@H]3O[C@]32C1`, the IC50 in the data set with ACHN [1] was greater than 4000 nM. Same read-out and setting: as for `CC(=O)OCC1=C(C)C(=O)O[C@@H]([C@](C)(O)[C@]2(O)C[C@H](OC(C)=O)[C@@]3(O)[C@@H]4CC=C5CC=CC(=O)[C@]5(C)[C@H]4CC[C@@]32COC(C)=O)C1`, the figure is greater than 4000 nM. For the compound `CC(=O)OC[C@]12CC[C@H]3[C@@H](CC=C4CC=CC(=O)[C@@]43C)[C@]1(O)[C@@H](OC(C)=O)C[C@@]2(O)[C@@](C)(O)[C@H]1CC(CO[C@@H]2O[C@H](CO)[C@@H](O)[C@H](O)[C@H]2O)=C(C)C(=O)O1`, the IC50 in the data set on ACHN [1] is greater than 4000 nM.
